# Assay outcomes: PubChem BioAssay, several laboratories
# MC4R ag barr: MC4R agonists recruiting beta-arrestin, primary screen, cell-based, luminescence, agonist arm of biased-ligand search; U2OS MC4R beta-arrestin complementation; percent of melanotan II response, DMSO zero; activation, % at 8.9 µM; hit rate 0.98% among 360,000; AID 540308, 2011;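 active = activation above a per-plate cutoff, the mean activation of sample wells on that plate plus 3 SD, cut at about 8% in these data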
# Target sequence (P32245 whole entry, looked up): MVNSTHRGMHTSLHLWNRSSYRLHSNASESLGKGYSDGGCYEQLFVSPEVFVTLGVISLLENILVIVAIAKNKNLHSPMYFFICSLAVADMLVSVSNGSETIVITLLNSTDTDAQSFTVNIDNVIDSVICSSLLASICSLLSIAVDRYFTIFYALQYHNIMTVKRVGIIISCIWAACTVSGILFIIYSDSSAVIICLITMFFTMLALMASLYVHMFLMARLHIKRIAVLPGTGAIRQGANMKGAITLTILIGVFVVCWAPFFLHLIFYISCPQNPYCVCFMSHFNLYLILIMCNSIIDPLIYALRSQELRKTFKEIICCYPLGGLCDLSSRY
# SMARCA2 act: SMARCA2 (BRM) function activators, primary screen, cell-based, luminescence, high throughput. hit rate 1% among 370,000. activation, % at 9.1 µM. MG213 cells, MMTV-luciferase reporter, dexamethasone, overnight; in the data active = activation above about 7.8%;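 also: 0% = vehicle wells and 100% = reference activator wells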
# MPTP inh: mitochondrial permeability transition pore inhibitors, primary screen, biochemical, isolated mouse mitochondria, absorbance; inhibition, % at 10 µM; AID 602449, 2012; Ca2+ swelling absorbance, 30 min; hit rate 1.4% among 360,000;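 active = inhibition of 50% or more, scaled per plate between neutral and stimulator controls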;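 also: 0% = DMSO wells given calcium and 100% = 1 mM EGTA wells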
# MC4R antagonist: MC4R antagonists of cAMP signaling, primary screen, cell-based, TR-FRET, antagonist arm of biased-ligand search; Melanocortin receptor 4 (Homo sapiens), P32245; MC4R-expressing cells, MTII-stimulated cAMP, LANCE TR-FRET; inhibition, % at 6.5 µM; hit rate 0.48% among 360,000; AID 540295, 2011;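 active = inhibition above its plate's cutoff, the mean of tested wells on that plate plus 3 SD, cut at about 29% in these data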;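 also: 0% = Melanotan II alone and 100% = Melanotan II plus saturating MCL0020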
#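 Material: human MC4R-expressing U2OS cells. Probe or stimulus: Melanotan II challenge. Dosing: 6.5 µM single dose. Times: 30-min compound, 1-h challenge, 1-h detection, room temperature. Technique: TR-FRET with Eu-cAMP and labeled anti-cAMP, 671 nm. Replication: singlicate.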
# ATG4B inh: ATG4B protease inhibitors, primary screen, biochemical, fluorescence, uHTS | Cysteine protease ATG4B (Homo sapiens), Q9Y4P1 | ATG4B cleavage of LC3-PLA2, NBD-HPC fluorescence, 1 h | inhibition, % at 8.33 µM | hit rate 0.51% among 340,000; in the data active = inhibition above about 40%
# SMARCA2 act conf: SMARCA2 (BRM) function activators, confirmation, cell-based, luminescence, triplicate; shares compounds with SMARCA2 act; activation, % at 9.1 µM; hit rate 30% among 3,500; MG213 cells, MMTV-luciferase with dexamethasone, overnight; MG213 cells expressing E1A, Rb sequestered; DMSO wells 0%, reference activator 100%; AID 652260, 2013;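 active = activation above its plate's cutoff, the mean activation of tested wells plus 3 SD, cut at about 7.9% in these data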
# VP16 Luc act: GAL4-VP16 luciferase reporter activation, counter-screen for SMARCA2 (BRM) activator project, cell-based, pG5luc, luminescence, high throughput. shares compounds with SMARCA2 act. HEK293 GAL4-VP16 pG5luc reporter; scaled: DMSO wells 0%, SAHA wells 100%. activation, % at 9.1 µM. hit rate 41% among 3,500;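 active = activation above the solvent-only control well mean plus 3 SD, averaged across control plates, cut at about 5.2% in these data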
# Starred values were filed as active, the others as inactive; / = no result given. Shown are actives, neighbours in structure and some others; about 4.1% of the full set was active somewhere.
SMILES,MC4R ag barr,SMARCA2 act,MPTP inh,MC4R antagonist,ATG4B inh,SMARCA2 act conf,VP16 Luc act
C[C@H](NS(=O)(=O)c1ccc2c(c1)OCCCO2)C(=O)N1CCN(Cc2ccc(C#N)cc2)CC1,5,8.8*,0,11,-1,-4,1
O=C(C1=C(O)C(=O)N(Cc2ccco2)C1c1cccnc1)c1cc2ccccc2o1 (stereo unspecified),-1,1,-2,16,-1,/,/
COc1cc(/C=N/NC(=O)c2nc(C)cc(C)n2)ccc1O,-3,8.9*,2,-5,3,2,0
COc1cc(S(=O)(=O)N2CCOCC2)cc(C(=O)c2nccn2C)c1OC,0,9.3*,1,12,-7,-1,2
CC(=O)NCCc1ccc(C(=O)COC(=O)c2cccs2)cc1,0,8.6*,0,-1,/,9.8*,1
Cc1ccc(NC(=O)c2cc(C)on2)cc1,-2,8.7*,-2,17,-2,6,18*
CC(C)C[C@H]1COc2cc(Br)ccc2S(=O)(=O)N1Cc1cn(Cc2ccc(C(F)(F)F)cc2)nn1,/,-3,/,/,/,/,/
CCOC(=O)[C@@]12CCCC3=C1N(CCC3)C(=O)[C@H]2CC(=O)NCc1cccs1,/,-2,/,/,/,/,/
Cc1occc1C(=O)NNC(=O)c1ccccc1C(=O)O,1,12*,1,-1,1,5,5
Cc1oc(=O)c(NC(=O)c2cccc(Cl)c2)cc1C(=O)c1ccccc1,0,8.6*,6,23,9,2,10*
CCCCN1CCN(C(=O)c2cn(C(C)c3ccccc3)nn2)CC1 (stereo unspecified),/,-4,/,/,/,/,/
Cc1nonc1C(=O)N/N=C/c1ccc(O)c(O)c1,-3,9.0*,1,1,-3,0,3
O=C(Oc1c(CN2CCOCC2)cc(Cl)c2cccnc12)c1ccc(F)cc1,-1,6,-6,11,-6,/,/
COc1ccc2c(c1)CC(N1CCN(C)CC1)c1cc(OC)ccc1S2 (stereo unspecified),-1,-4,-6,1,-2,/,/
Cc1[nH]c(=S)[nH]c(=O)c1Cc1ccccc1,-1,16*,-1,3,-2,0,1
CC(C)CNc1cccc2c1S(=O)(=O)N(Cc1cn(Cc3cccc(F)c3)nn1)Cc1ccccc1O2,/,1,/,/,/,/,/
O=C(O)CC(C(=O)O)N1C(=O)/C(=C/C=C/c2ccco2)SC1=S (stereo unspecified),-3,-4,2,-3,31,/,/
CCOC(=O)c1c(NC(C)=O)sc2c(OCC(O)CNC(C)(C)C)c(Br)ccc12 (stereo unspecified),3,11*,-2,9,-5,8.7*,2
N#Cc1cccc(OC[C@@H](O)CN2CCC(C(O)(c3ccccc3)c3ccccc3)CC2)c1,/,2,/,/,/,/,/
Cc1ccccc1CN1CCCCC(NC(=O)C(C)(C)C)C1=O (stereo unspecified),/,-2,/,/,/,/,/
CCOC(=O)Cn1cnc(-c2ccc([N+](=O)[O-])cc2)c1,1,8.8*,-1,-6,-3,8,5.8*
O=C(NCCc1c[nH]c2ccccc12)OCc1cn(-c2ccc(F)cc2)nn1,/,-2,/,/,/,/,/
CNc1cncc(-c2ccc(F)cc2F)n1,2,10*,0,13,/,0,1
CCN(CC)C(=O)CC[C@H]1CC[C@]2(CCCN(C(=O)C(C)(C)C)C2)O1,/,1,/,/,/,/,/
Cn1c(=O)cc(SCC(=O)NCCC2=CCCCC2)c2ccc(Cl)cc21,-1,8.3*,-3,4,7,5,2
COC(=O)C1CN(Cc2ccccc2)CCS(=O)(=O)N1Cc1cn(Cc2cccc(Cl)c2)nn1 (stereo unspecified),/,-3,/,/,/,/,/
O=C(Nc1ccccc1Cl)c1ccn[nH]1,-1,8.2*,-2,2,-10,3,2
